Source: ChEMBL document CHEMBL1938318, “Design, synthesis and evaluation of novel molecules with a diphenyl ether nucleus as potential antitubercular agents” (Bioorg Med Chem Lett, 2012)
Calls of active or inactive are those of the source. The calls are words filed in the database; no cut-off is given here.

Key:
[1] = tested on: Mycobacterium tuberculosis; assay: Antitubercular activity against Mycobacterium bovis BCG infected in BALB/c mouse assessed as log reduction in CFU in lungs at 25 mg/kg, po qd administered 48 hrs post infection for 6 weeks measured after 6 weeks (reference value: 4.64+/-0.17 log10CFU); type: functional, variant bovis BCG
Procedure, shortened: (§1)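 Female BALB/c mice infected intravenously with approx. 1 × 10⁵ CFU M. bovis BCG; compound given orally at 25 mg/kg once daily for six weeks, then sacrificed. Lung and spleen homogenates plated on modified Lowenstein-Jensen medium, colonies counted after six weeks at 37 °C; mean log10 CFU per organ versus vehicle-treated group (n = 6–8 mice/group).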

[2] = tested on: Mycobacterium tuberculosis; assay: Antitubercular activity against Mycobacterium bovis BCG infected in BALB/c mouse assessed as log reduction in CFU in spleen at 25 mg/kg, po qd administered 48 hrs post infection for 6 weeks measured after 6 weeks (reference value: 4.79+/-0.25 log10CFU); type: functional, variant bovis BCG; procedure, shortened: as §1
[3] = tested on: Mycobacterium tuberculosis; assay: Antitubercular activity against Mycobacterium bovis BCG infected in BALB/c mouse assessed as reduction in perivascular accumulation of epitheloid macrophages in lungs at 25 mg/kg, po qd administered 48 hrs post infection for 6 weeks by hematoxylin/eosin staining; type: functional, organism-based; set-up: dose 25 mg/kg; conditions: variant bovis BCG
[4] = tested on: Mycobacterium tuberculosis; assay: Antitubercular activity against Mycobacterium bovis BCG infected in BALB/c mouse assessed as reduction in peribronchial accumulation of epitheloid macrophages in lungs at 25 mg/kg, po qd administered 48 hrs post infection for 6 weeks by hematoxylin/eosin staining; type: functional, organism-based; set-up: dose 25 mg/kg; conditions: variant bovis BCG
[5] = tested on: Mycobacterium tuberculosis; assay: Antitubercular activity against Mycobacterium bovis BCG infected in BALB/c mouse assessed as reduction in perivascular accumulation of granulocytes in lungs at 25 mg/kg, po qd administered 48 hrs post infection for 6 weeks by hematoxylin/eosin staining; type: functional, organism-based; set-up: dose 25 mg/kg; conditions: variant bovis BCG
[6] = tested on: Mycobacterium tuberculosis; assay: Antitubercular activity against Mycobacterium bovis BCG infected in BALB/c mouse assessed as reduction in peribronchial accumulation of granulocytes in lungs at 25 mg/kg, po qd administered 48 hrs post infection for 6 weeks by hematoxylin/eosin staining; type: functional, organism-based; set-up: dose 25 mg/kg; conditions: variant bovis BCG
[7] = tested on: Mycobacterium tuberculosis; assay: Antitubercular activity against Mycobacterium bovis BCG infected in BALB/c mouse assessed as reduction in perivascular accumulation of lymphocytes in lungs at 25 mg/kg, po qd administered 48 hrs post infection for 6 weeks by hematoxylin/eosin staining; type: functional, organism-based; set-up: dose 25 mg/kg; conditions: variant bovis BCG
[8] = tested on: Mycobacterium tuberculosis; assay: Antitubercular activity against Mycobacterium bovis BCG infected in BALB/c mouse assessed as reduction in peribronchial accumulation of lymphocytes in lungs at 25 mg/kg, po qd administered 48 hrs post infection for 6 weeks by hematoxylin/eosin staining; type: functional, organism-based; set-up: dose 25 mg/kg; conditions: variant bovis BCG

Compound: O=C(Cc1cccc(Oc2ccccc2)c1)Nc1ccc(Cl)c(Cl)c1
- log10cfu [1]: 2
- log10cfu [2]: 2
- Activity [3]: Active
- Activity [4]: Active
- Activity [5]: Active
- Activity [6]: Active
- Activity [7]: Active
- Activity [8]: Active

Compound: NNC(=O)c1ccncc1 [ISONIAZID]
- log10cfu [1]: 2
- log10cfu [2]: 3
